# Published values collected from several papers.
# Lines come from different studies, so protocols differ.
# Effect on: enzyme activity
# Mode: inhibitor
# INSR: Insulin receptor (INSR, Homo sapiens, UniProt P06213)
# INSR phosphorylated: Insulin receptor, phosphorylated (INSR, Homo sapiens, UniProt P06213)
Structure (SMILES),target,assay,setting,remaining activity
CC(C)(C)c1nc2c(s1)c1nc(N)ncc1c1ccc(NS(=O)(=O)c3c(F)cccc3F)c(F)c12,INSR,radiometric,1 µM,112%
Cn1c(=O)n(-c2ccc(C(C)(C)C#N)cc2)c2c3cc(-c4cnc5ccccc5c4)ccc3ncc21,INSR,,10 µM,99%
Cc1cnc(NC2CCOCC2)nc1-n1cnc(C(=O)NC(CN)c2cc(F)cc(Cl)c2)c1 (stereo not drawn),INSR,radiometric,1 µM,103%
Nc1nc(Nc2ccccc2)sc1C(=O)c1c(F)cccc1F,INSR,,10 µM,88%
CC(C)(O)[C@H]1CC[C@H](Nc2ccc3ncc(-c4cccc(C(F)(F)F)c4)n3n2)CC1,INSR,,1 µM,102%
O=C(Nc1cnn(-c2csc(C(=O)NC3COC3)c2)c1)Nc1ccccc1Cl,INSR,,5 µM,98.4%
CC(C)(C)C(=O)c1sc(NC2CCCCC2)nc1N,INSR,,10 µM,93%
CCCOc1ccc(OC)c(F)c1C(=O)c1ccc(C(=O)N[C@@H]2CNC[C@H]2NC(=O)c2ccc3[nH]ncc3c2)cc1,INSR phosphorylated,,10 µM,98%
COc1cc(Nc2cnc(C#N)c(O[C@H](C)CN(C)C)n2)ncc1-c1cnn(C)c1,INSR,radiometric,10 µM,84%
COc1cc(Cl)c(C(=O)N[C@@H](CN[C@H]2CC[C@@H](N)CC2)Cc2ccc(C#N)cc2)cc1-c1ccc(CN[C@H](C)c2ccc(C)cc2)o1,INSR phosphorylated,,1 µM,100%
CCN(CC)c1ccc(C2=NNC(=O)CC2C)cc1[N+](=O)[O-] (stereo not drawn),INSR phosphorylated,,10 µM,95%
Cc1[nH]c(/C=C2\C(=O)Nc3ccc(F)cc32)c(C)c1C(=O)N[C@H]1CCN(C(=O)N(C)C)C1,INSR,,0.1 µM,132%
